Bioassay records deposited in PubChem by several laboratories.
Rows were chosen to be rich in hits. Some 1.3% of all compounds tested hit in one or more screens of this group.
TbHK1 inh – Trypanosoma brucei hexokinase 1 inhibitors, primary screen, biochemical, G6PDH-coupled NADH absorbance, MLSCN library | recombinant TbHK1, G6PDH-coupled NADH A340 | inhibition, % at 10 µM | actives 0.11% (n = 220,000) | AID 1430, 2008;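 active means inhibition of 50% or more in the single-dose primary screen; inactive means inhibition below 50%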
Diaphorase inh – diaphorase inhibitors and chemical oxidizers, primary screen, counter-screen for diaphorase-coupled primary assays, biochemical, uHTS, resorufin fluorescence; inhibition, % at 20 µM; diaphorase resazurin-to-resorufin fluorescence, NADH, 16 min; bacterial (C. kluyveri) enzyme, not human; actives 0.69% (n = 190,000);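 active means primary screen inhibition at 20 µM above a set limit, cut at about 50% in these data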
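Assay system: diaphorase enzyme from Clostridium kluyveri. Quantity: enzyme working solution with 0.14 U/mL diaphorase. Schedule: reaction incubation of 16 min at room temperature. Technique: resorufin fluorescence, excitation 544 nm, emission 590 nm. Controls: No-NADH positive control and DMSO neutral control.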
HKDC1 inh – HKDC1 hexokinase inhibitors, primary screen, biochemical, fluorescence, uHTS; Q2TB90; recombinant HKDC1, G6PDH/diaphorase resazurin coupled fluorescence; inhibition, % at 20 µM; actives 0.16% (n = 340,000);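 active means inhibition above about 35% when tested at 20 µM, limit read from the data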
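Test system: Recombinant HKDC1 (HK5) hexokinase enzyme, produced in-house | Input: HKDC1 at 5 µg/mL | Buffer or medium: Tris pH 8.0 buffer with MgCl2, Tween-20, BSA, BME | Schedule: 90 min reaction incubation at room temperature, dark | Technique: Resazurin-to-resorufin fluorescence via G6PDH and diaphorase coupling, 525/613 nm | Controls: DMSO wells with and without enzyme mix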
PfG6PD inh – PfG6PD enzyme inhibitors, primary screen, biochemical, fluorescence intensity, uHTS. PfGluPho enzyme, NADPH resazurin-diaphorase fluorescence. actives 0.78% (n = 350,000). inhibition, % at 20 µM. glucose-6-phosphate dehydrogenase-6-phosphogluconolactonase (Plasmodium falciparum 3D7);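 active means inhibition reaching at least a set limit at 20 µM in the primary screen, cut at about 59% in these data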
G6PDH CS – L. mesenteroides G6PDH inhibitors, counter-screen for G6PDH-coupled screening assays, biochemical, Leuconostoc mesenteroides enzyme | Purified L. mesenteroides G6PDH, diaphorase/resazurin coupled fluorescence, 45 min | actives 0.12% (n = 200,000) | inhibition, % at 5 µM | glucose-6-phosphate dehydrogenase [Leuconostoc mesenteroides]; in the data active means inhibition above about 50%
HKDC1 act conf – HKDC1 hexokinase activators, confirmation, biochemical, single concentration; recombinant HKDC1, G6PDH/diaphorase resazurin fluorescence; active compounds read low; shares compounds with HKDC1 inh; actives 14% (n = 740); AID 504708, 2011; inhibition, % at 20 µM;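 active means inhibition at or below a set negative limit, negative inhibition meaning the enzyme was activated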
Each line names hits and unclear results; the compound was inactive in the other large screens (follow-up assays come after a bar, where shown); ! = a repeat was not active.

CC(=O)Nc1ccc2ccccc2c1	none
CC(C)NC(=O)N(C)C[C@H]1Oc2ccc(NS(=O)(=O)c3cn(C)cn3)cc2C(=O)N([C@H](C)CO)C[C@@H]1C	none (no result: TbHK1 inh, Diaphorase inh, G6PDH CS)
CCCOc1ccccc1/C=N/NC(=O)C1CC1	none (no result: TbHK1 inh, Diaphorase inh, G6PDH CS)
COc1ccc(-c2csc(Nc3ccc(S(N)(=O)=O)cc3)n2)cc1	none | HKDC1 act conf inactive
CCOc1cccc(C(=O)NC(=S)NCc2cccnc2)c1	none
COc1cc(NC(=O)CSc2nc3[nH]ncc3c(=O)n2-c2ccc(Cl)cc2)cc(OC)c1	none (no result: TbHK1 inh, Diaphorase inh, G6PDH CS)
O=C(NNC(=O)c1cccc2ccccc12)c1ccc(-c2ccccc2)cc1	none
O=C(COc1ccc2ccc(=O)oc2c1)N1CCN(c2ccc(F)cc2)CC1	none (no result: TbHK1 inh, Diaphorase inh, G6PDH CS)
CSC1=NC(=O)/C(=C\c2cccc3ccccc23)S1	none | HKDC1 act conf inactive
S=C(NCCc1ccc(Cl)cc1)NCc1ccccc1	none (no result: TbHK1 inh, Diaphorase inh, G6PDH CS) | HKDC1 act conf inactive
O=S(=O)(c1cc(Cl)cc(Cl)c1O)N1CCC2(CC1)OCCO2	none (no result: TbHK1 inh, Diaphorase inh, G6PDH CS) | HKDC1 act conf inactive
C/C=C(\C)C(=O)NCCN1C2=NC[C@@H](Cc3ccccc3)N2C[C@@H]1Cc1ccc(OC)cc1	none (no result: TbHK1 inh, Diaphorase inh, G6PDH CS)
COc1ccccc1/C=C/C=N/n1c(-c2ccccn2)n[nH]c1=S	none (no result: Diaphorase inh, G6PDH CS)
COc1ccc(/C=C/C(=O)NC(=S)NNC(=O)c2cnccn2)cc1	none (no result: Diaphorase inh, G6PDH CS) | HKDC1 act conf -58
COC(=O)c1cccc(C23CC4(C2)[C@H](CN(Cc2ccc(C(F)(F)F)cc2)[C@@H]4c2ccccc2)C3c2ccc(Cl)nc2)c1 (some centres undefined)	none (no result: Diaphorase inh, G6PDH CS)
CCCCCC(=O)Nc1cc(S(=O)(=O)O)cc2cc(S(=O)(=O)O)cc(O)c12	none (no result: TbHK1 inh, Diaphorase inh, G6PDH CS) | HKDC1 act conf inactive
CC(=O)C1=C(c2cccc([N+](=O)[O-])c2)N(C(C)=O)n2c(C)nnc2S1	none | HKDC1 act conf -387
O=C(/C=C/c1ccc(F)cc1)NC(=S)NNC(=O)c1cnccn1	none (no result: Diaphorase inh, G6PDH CS)
CC1CCCN(C(=O)CSc2nnc(-c3ccncc3)n2C)C1 (centres undefined)	none
CC(C)(C)C(=O)Nc1ccc(C(=O)COC(=O)C2CC2)cc1	none (no result: TbHK1 inh, Diaphorase inh, G6PDH CS)
O=C(NC(=S)NNC(=O)c1cnccn1)c1ccc(F)cc1	Diaphorase inh 64 | HKDC1 act conf -36
Cc1cc(Oc2ccc(C(C)(C)C)cc2)nc(N2CCOCC2)n1	none | HKDC1 act conf -37
O=c1c2ccccc2nc2n1CCC2	HKDC1 inh 82 | HKDC1 act conf inactive
COC(=O)c1cccc(NS(C)(=O)=O)c1C	none
O=C1C=CC2(C=C1)O[C@H](Cc1ccccc1)[C@@H](Cc1ccccc1)O2	HKDC1 inh 38 (no result: TbHK1 inh, Diaphorase inh, G6PDH CS) | HKDC1 act conf inactive
CCCN1C(=O)/C(=C/c2nc3ccccc3c(=O)[nH]2)c2ccccc21	none
CC(=O)Nc1ccc2cc3ccc(NC(C)=O)cc3nc2c1	HKDC1 inh 43 (no result: Diaphorase inh, G6PDH CS) | HKDC1 act conf inactive
O=[N+]([O-])c1ccc(C=Nc2ccc(Cl)c([N+](=O)[O-])c2)s1	none (no result: HKDC1 inh, PfG6PD inh)
CCNC(=S)N1CCN(c2ccccn2)CC1	none
NC(=O)[C@H]1CC2(CC(c3cccc(NC(=O)[C@H]4CCC(=O)N4)c3)=NO2)CN1C(=O)c1ccccc1 (some centres undefined)	HKDC1 inh 39 (no result: Diaphorase inh, G6PDH CS) | HKDC1 act conf inactive
Cc1ccc(NC(=O)CN2C(=O)S/C(=C/c3ccc(-c4cc(C(=O)O)ccc4C)o3)C2=O)cc1C	Diaphorase inh 71, HKDC1 inh 43 | HKDC1 act conf inactive
CC(C)c1ccc(NC(=O)c2ccc3snnc3c2)cc1	none (no result: TbHK1 inh, Diaphorase inh, G6PDH CS)
COc1ccc(-c2nnc(SC)nc2-c2ccc(OC)c([N+](=O)[O-])c2)cc1[N+](=O)[O-]	none (no result: TbHK1 inh, Diaphorase inh, G6PDH CS) | HKDC1 act conf inactive
O=C(NCCc1nc(-c2ccccc2Cl)no1)c1ccccc1	none (no result: TbHK1 inh, Diaphorase inh, G6PDH CS)
COc1cc(C(=O)NCC2CCCO2)cc(OC)c1OC (centres undefined)	none
CC1=C(SCc2ccccc2)C(=O)c2ccccc2C1=O	HKDC1 inh 44, PfG6PD inh 105 (no result: TbHK1 inh, Diaphorase inh, G6PDH CS) | HKDC1 act conf inactive
CN(C)S(=O)(=O)c1ccc(Cl)c(C(=O)Nc2ccc(S(=O)(=O)N3CCOCC3)cc2)c1	none (no result: TbHK1 inh, Diaphorase inh, G6PDH CS)
Oc1ccc(O)c(Cc2nc3ccccc3[nH]2)c1	HKDC1 inh 54 | HKDC1 act conf inactive
Cn1c(=O)c2c(nc(Br)n2CC(=O)c2cccs2)n(C)c1=O	none
Oc1ccc(/C=N/Nc2ccnc3cc(Cl)ccc23)c(O)c1O	HKDC1 inh 37 (no result: TbHK1 inh, Diaphorase inh, G6PDH CS) | HKDC1 act conf inactive
Cc1sc(-c2ccccn2)nc1OC(=O)c1ccc(F)cc1F	none | HKDC1 act conf inactive
CC(NNC(=S)N1CCN(c2ccccn2)CC1)c1nccc2ccccc12 (centres undefined)	none (no result: TbHK1 inh, Diaphorase inh, G6PDH CS) | HKDC1 act conf -75
CC(C(=O)O)N1C(=O)C2C3c4ccccc4C(c4ccccc43)[C@@H]2C1=O (some centres undefined)	none (no result: TbHK1 inh, Diaphorase inh, G6PDH CS)
NC(=NCCCCCCN=C(N)/N=C(\N)Nc1ccc(Cl)cc1)/N=C(\N)Nc1ccc(Cl)cc1	HKDC1 inh 53! (no result: TbHK1 inh, Diaphorase inh, G6PDH CS) | HKDC1 act conf inactive
CC1(C)C(=O)Nc2ccccc2N1C(=O)COC(=O)c1cc(Cl)cc(Cl)c1	none (no result: TbHK1 inh, Diaphorase inh, G6PDH CS) | HKDC1 act conf -50
CN(C)c1cccc(C(=O)OC(C(=O)Nc2ccc(Cl)cc2C(F)(F)F)c2ccccc2)c1 (centres undefined)	none
O=C1/C(=C2\C(=O)N(Cc3ccc(F)cc3)c3ccccc32)SC(=S)N1CCS(=O)(=O)O	none (no result: TbHK1 inh, Diaphorase inh, G6PDH CS)
O=S(=O)(c1cccc(COc2ccc(Cl)cc2Cl)c1)N1CCOCC1	HKDC1 inh 39 (no result: TbHK1 inh, Diaphorase inh, G6PDH CS) | HKDC1 act conf inactive
O=C(Nc1ccc(F)cc1)C(=O)c1c(O)[nH]c2ccc([N+](=O)[O-])cc12	HKDC1 inh 42 (no result: Diaphorase inh, G6PDH CS) | HKDC1 act conf inactive
